TNAP inh hi DEA: human TNAP enzyme inhibitors, primary screen, biochemical, luminescent, high phosphate acceptor level, uHTS | Alkaline phosphatase, tissue-nonspecific isozyme (Homo sapiens), P05186 | purified TNAP, CDP-star luminescence, 1 M DEA | inhibition, % at 20 µM | 200,000 compounds, 0.03% hits | AID 1135, 2008;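 active means over 50% inhibition of tissue-nonspecific alkaline phosphatase at 20 µM in the single-dose screen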
Target sequence (P05186 whole entry, looked up): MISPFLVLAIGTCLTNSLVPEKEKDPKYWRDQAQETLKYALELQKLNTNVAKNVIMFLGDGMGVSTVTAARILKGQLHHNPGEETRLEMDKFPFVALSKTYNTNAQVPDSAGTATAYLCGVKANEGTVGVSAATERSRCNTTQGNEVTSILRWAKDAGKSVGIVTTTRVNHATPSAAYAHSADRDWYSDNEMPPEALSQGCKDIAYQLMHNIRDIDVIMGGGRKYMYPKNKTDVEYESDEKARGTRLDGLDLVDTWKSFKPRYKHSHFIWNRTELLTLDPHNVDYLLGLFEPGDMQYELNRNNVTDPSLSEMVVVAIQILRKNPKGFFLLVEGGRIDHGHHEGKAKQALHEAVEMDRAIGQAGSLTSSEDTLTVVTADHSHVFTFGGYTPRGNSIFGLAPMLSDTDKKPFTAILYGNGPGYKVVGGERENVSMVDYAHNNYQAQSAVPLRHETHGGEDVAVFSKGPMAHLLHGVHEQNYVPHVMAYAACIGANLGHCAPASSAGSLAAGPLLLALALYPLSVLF
bCat KO growth: primary screen for growth suppressors in beta-catenin knockout HCT116 cells (colon tumor, human); HCT116 beta-catenin knockout viability, CellTiter-Glo, 60 h; hits give low values; 140,000 compounds, 1.5% hits; AID 818, 2007; viability, % at 10 µM;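 active means viability at or under a set limit, the compound median less 4 SD, cut at about 6% in these data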
PTEN del growth: growth suppression of PTEN-null HCT116, primary screen, cell-based, CellTiter-Glo. HCT116 PTEN-null viability, 60 h; hits give low values. 140,000 compounds, 1.2% hits. viability, % at 10 µM. AID 827, 2007;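 active means viability at or below a set limit, 4 SD under the median of all tested compounds, cut at about 3.7% in these data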;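 further: PTEN knockout HCT116 line with beta catenin targeted HCT116 as companion control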
L major viab: Leishmania major promastigote growth inhibition, primary screen; Leishmania major promastigotes, resazurin fluorescence viability; inhibition, % at 10 µM; 200,000 compounds, 9% hits; AID 1063, 2008; in the data active means inhibition above about 50%;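 further: promastigotes grown with compound for 44 hours at 28 °C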
TNAP act hi DEA: TNAP activators at high phosphate acceptor level, primary screen, biochemical, luminescence, uHTS; Alkaline phosphatase, tissue-nonspecific isozyme (Homo sapiens), P05186; purified TNAP, CDP-star luminescence, 1 M DEA, 30 min; hits give high values; 0 = EDTA background, 1 = DMSO-only activity; activation factor at 20 µM; 200,000 tested, under 10 active;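 active means activation factor at least 2 at 20 µM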
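Measured by: Luminescent substrate turnover signal | Test system: Human TNAP | Input: TNAP 1/800 final | Dosing: 20 µM single point | Schedule: 30 min, room temperature | Controls: EDTA wells as negative control, DMSO wells as positive control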
TNAP inh no acc: human TNAP enzyme inhibitors, primary screen, biochemical, luminescent, no phosphate acceptor, uHTS | Alkaline phosphatase, tissue-nonspecific isozyme (Homo sapiens), P05186 | purified TNAP, CDP-star luminescence, 30 min | inhibition, % at 20 µM | 200,000 compounds, 0.26% hits | AID 1012, 2008;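 active means tissue-nonspecific alkaline phosphatase inhibition above about 50% at 20 µM in the single-dose screen, limit read from the data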
Large screens that a line does not name were inactive. Most compounds without a hit are left out; they make up all but 9.6% or so of the library.

CCOC(=O)c1c(CN2CCCCC2)n(C)c2cc(Br)c(OC)cc12	L major viab 99
COc1cc(CNCCO)cc(Cl)c1OCc1ccc(Cl)cc1Cl	L major viab 100.3 (no result: bCat KO growth, PTEN del growth)
O=C1CC(c2ccccc2Cl)=NN(c2ncnc3ccccc23)C1=O	L major viab 83.0 (no result: bCat KO growth, PTEN del growth)
COc1ccc(C)cc1NC(=S)NC12CN3CN(CN(C3)C1)C2	none (no result: bCat KO growth, PTEN del growth)
COc1ccc(CN2CCNC(=O)C2CC(=O)N2CCCCO2)cc1OC (stereo unspecified)	none (no result: bCat KO growth, PTEN del growth)
COC(=O)c1ccc(CSc2nnc(-c3c[nH]c4ccccc34)n2-c2ccccc2)cc1	none
O=C(CN1CCc2ccccc2C1)Nc1cccc(S(=O)(=O)N2CCCC2)c1	none (no result: bCat KO growth, PTEN del growth)
CCN(CC(=O)NC(C)(C)C)C(=O)C(c1ccccc1)c1ccccc1	none (no result: bCat KO growth, PTEN del growth)
COc1cc(CN2CCC(CO)(CCOc3ccccc3)CC2)cc(OC)c1OC	L major viab 87 (no result: bCat KO growth, PTEN del growth)
N=c1c2c(n(Cc3ccc(Cl)cc3)c3c1CCC3)CCC2	L major viab 99
O=[N+]([O-])c1ccc(-c2ccc(S(=O)(=O)NCCN3CCCC3)cc2)cc1	L major viab 80.2 (no result: bCat KO growth, PTEN del growth)
Cc1ccccc1CCN(C(=O)CN1C(=O)c2ccccc2S1(=O)=O)C(C(=O)NCC1CCCO1)c1ccncc1 (stereo unspecified)	L major viab 59.9
COc1cc(/C=C2\SC(c3ccc(C)cc3)=NC2=O)cc(OC)c1O	L major viab 57
C=CCc1cc(OC)ccc1OCCOCCN1CCc2ccccc2C1	L major viab 90 (no result: bCat KO growth, PTEN del growth)
COc1ccc(OC)c(-c2c(C#N)c(N)nc3c2c(=O)nc2sccn23)c1	none (no result: bCat KO growth, PTEN del growth)
COc1cc(NC(=O)c2ccccn2)cc(OC)c1OC	none (no result: bCat KO growth, PTEN del growth)
COc1ccccc1N(CC(O)Cn1nc(C)cc1C)S(=O)(=O)c1ccccc1 (stereo unspecified)	none (no result: bCat KO growth, PTEN del growth)
COc1ccccc1N1CCN(CC(O)c2ccc3cc[nH]c3c2)CC1 (stereo unspecified)	L major viab 89.2
CN(C)c1ccc(C(=O)Nc2nc3c(s2)CCCC3)cc1	L major viab 98.3
CCN(CC)CCNC(=O)Cc1nn(CC)c(=O)c2ccccc12	none
CCOc1ccc(N=C2NC(=O)C(CC(=O)O)S2)cc1 (stereo unspecified)	none
Cc1ccc(N2C(=O)CC(N3CCN(C4CCc5ccccc5C4)CC3)C2=O)cc1 (stereo unspecified)	L major viab 87.2
CCOc1ccc(/C=C/C(O)=C2/C(=O)N(C)C3(C)CC2c2ccccc2O3)cc1OC (stereo unspecified)	L major viab 65 (no result: bCat KO growth, PTEN del growth)
C=CCn1c(SCc2ccc(C#N)cc2)nnc1-c1ccccc1	none
COC(=O)c1nnn(CC(=O)NC(=O)Nc2cccc(Cl)c2C)c1C(=O)OC	none (no result: bCat KO growth, PTEN del growth)
CCCC(=O)Nc1cc(C(=O)O)ccc1Sc1ccccc1	none (no result: bCat KO growth, PTEN del growth)
c1ccc(-c2nc(NCc3ccco3)c3ccccc3n2)nc1	L major viab 100.5
CCOP(=O)(OCC)c1nc(-c2cccc3ccccc23)oc1N1CCCCC1	none (no result: bCat KO growth, PTEN del growth)
COC(=O)CN1C(=S)N(Cc2ccccc2)C(=O)C1CC(=O)Nc1ccc(Br)cc1 (stereo unspecified)	L major viab 88
COC(=O)c1cc(NC(=O)CC2SC(=Nc3ccccc3)N(CCc3c[nH]c4ccccc34)C2=O)cc(C(=O)OC)c1 (stereo unspecified)	L major viab 99
C#CCOCCOCCOCCNc1nc(N2CCN(C(=O)C([C@@H](C)CC)n3cc(C(N)Cc4ccc(O)cc4)nn3)CC2)nc(N2CCN(C(=O)[C@H](CCC(=O)O)n3cc(C(N)Cc4ccc(O)cc4)nn3)CC2)n1 (stereo partly specified)	none (no result: bCat KO growth, PTEN del growth)
Cc1ccc(Nc2cc(C)nc(NCc3ccccc3)n2)cc1	bCat KO growth 1.0, PTEN del growth 1.0, L major viab 100
Fc1ccc(C2c3[nH]c4ccccc4c3CCN2Cc2cccn2-c2ncccn2)cc1 (stereo unspecified)	L major viab 67 (no result: bCat KO growth, PTEN del growth)
CCCn1c(NC(=O)c2cccc(S(=O)(=O)N3CCCC3)c2)nc2ccccc21	bCat KO growth 2.9, PTEN del growth 2.0
CC1=CC(C)(C)Nc2ccc(C)cc21	none
CCCNC(=O)COc1nc2ccccc2nc1N1CCOCC1	none
C/C(=N/NC(=O)CNC(=O)Cc1ccccc1)c1ccco1	L major viab 63.2
NS(=O)(=O)c1ccc(N2N=C(c3ccccc3)CC2c2cccc(F)c2)cc1 (stereo unspecified)	none
COc1ccc(-c2noc(=O)n2CC(=O)N2CCC(Cc3ccccc3)CC2)cc1	L major viab 96 (no result: bCat KO growth, PTEN del growth)
O=C(Nc1nc2c(s1)CCCC2)c1nn(Cc2ccccc2)c(=O)c2ccccc12	none
O=C(c1cc2sccc2n1Cc1ccccc1)N1CCCc2ccccc21	L major viab 63.1
O=C(O)c1sc2cc(C(F)(F)F)cnc2c1-c1ccccc1	none
CCNC(=S)N/N=C/c1ccc(C#N)cc1	none (no result: bCat KO growth, PTEN del growth)
O=C(Nc1ccccc1Br)C1CCN(C(=O)Cc2ccccc2)CC1	none
O=C(COc1ccc(Br)cc1)N1CCc2ccccc2C1	none (no result: bCat KO growth, PTEN del growth)
COc1ccc2c(c1)C(=O)N(c1ccccc1C)C(=O)C2(C)C	none (no result: bCat KO growth, PTEN del growth)
CCc1ccccc1Nc1nc(N)nc(CSCC(=O)Nc2ccc(C)c(C)c2)n1	L major viab 85.0
O=C(/C=C/c1ccc([N+](=O)[O-])cc1)N(c1ccccn1)C1CCCCC1	none (no result: bCat KO growth, PTEN del growth)
Cc1ccn2cc(C(=O)Nc3nnc(C)s3)nc2c1	none
Cc1ccc2nc(NC(=O)c3ccc(-c4nc5ccccc5s4)s3)sc2c1	bCat KO growth 4.7, PTEN del growth 2.5
COc1cc(C#N)ccc1OCC(=O)Nc1cccc(S(=O)(=O)N2CCCC2)c1	none (no result: bCat KO growth, PTEN del growth)
COC(=O)/C(=C1/Oc2cc(C)oc(=O)c2S1)C(F)(F)F	bCat KO growth 3.6, PTEN del growth 3.2
CC(=O)c1cccc(NC(=O)COc2cc3oc(=O)c(CC(C)O)c(C)c3cc2Cl)c1 (stereo unspecified)	none
O=C1c2ccccc2C(=O)C1c1ccnc2ccccc12	none
Cc1ccc2cc(C(c3nnnn3C3CCCC3)N3CCN(c4ccccc4)CC3)c(=O)[nH]c2c1 (stereo unspecified)	L major viab 76
